Data: ChEMBL document CHEMBL2062446, “Design of a Potent CB1 Receptor Antagonist Series: Potential Scaffold for Peripherally-Targeted Agents” (ACS Med Chem Lett, 2012)

What was measured:
[1] = system: MDR1; experiment: Apparent permeability from apical to basal side of MDCK cells expressing MDR1; type: ADME, cell-based, Canis lupus familiaris; conditions: dog
Procedure, shortened: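 MDCK cells transfected with the MDR1 gene were used to assess whether compounds are MDR1 transporter substrates.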

[2] = 1-Octanol-sodium phosphate buffer partition coefficient, log D of the compound at pH 7.4 after 24 hrs by shake flask method; type: physicochemical

| Papp A→B [1] [×10⁻⁶ cm/s] | logD at 24 h [2] | Compound |
| --- | --- | --- |
| 12.1 |  | CCC(=O)NC1CCCOc2c1nn(-c1ccccc1Cl)c2-c1ccc(Cl)cc1 (racemic) |
| 9.1 |  | COC(=O)NC1CCCOc2c1nn(-c1ccccc1Cl)c2-c1ccc(Cl)cc1 (racemic) |
| 6.9 |  | CC(C)C(=O)NC1CCCOc2c1nn(-c1ccccc1Cl)c2-c1ccc(Cl)cc1 (racemic) |
| 8.4 |  | CC(C)C(=O)N[C@@H]1CCCOc2c1nn(-c1ccccc1Cl)c2-c1ccc(Cl)cc1 |
| 11.2 |  | O=C1CCCN1C1CCCOc2c1nn(-c1ccccc1Cl)c2-c1ccc(Cl)cc1 (racemic) |
| 14.1 |  | CC(=O)NC1CCCOc2c1nn(-c1ccccc1Cl)c2-c1ccc(Cl)cc1 (racemic) |

Further lines, the compound ahead of its results:

| Compound | Papp A→B [1] [×10⁻⁶ cm/s] | logD at 24 h [2] |
| --- | --- | --- |
| CC(F)(F)CN1CCOc2c(nn(-c3ccccc3Cl)c2-c2ccc(Cl)cc2)C1=O | 7.1 | 4.1 |
| O=C(NC1CCCOc2c1nn(-c1ccccc1Cl)c2-c1ccc(Cl)cc1)c1cnon1 (racemic) | 3 |  |
| O=C(NC1CCCOc2c1nn(-c1ccccc1Cl)c2-c1ccc(Cl)cc1)C1CCOCC1 (racemic) | 6.8 |  |
| N#CC1(C(=O)NC2CCCOc3c2nn(-c2ccccc2Cl)c3-c2ccc(Cl)cc2)CC1 (configuration not stated) | 1 |  |
| CS(=O)(=O)CC(=O)NC1CCCOc2c1nn(-c1ccccc1Cl)c2-c1ccc(Cl)cc1 (racemic) | 2.7 |  |
| O=C(NC1CCCOc2c1nn(-c1ccccc1Cl)c2-c1ccc(Cl)cc1)c1ccon1 (racemic) | 6.6 |  |
| O=C(NC1CCCOc2c1nn(-c1ccccc1Cl)c2-c1ccc(Cl)cc1)c1ccno1 (racemic) | 3.2 |  |
| CCOCC(=O)NC1CCCOc2c1nn(-c1ccccc1Cl)c2-c1ccc(Cl)cc1 (configuration not stated) | 6.5 |  |
| COCC(=O)NC1CCCOc2c1nn(-c1ccccc1Cl)c2-c1ccc(Cl)cc1 (racemic) | 9.1 |  |
| CCNC(=O)NC1CCCOc2c1nn(-c1ccccc1Cl)c2-c1ccc(Cl)cc1 (racemic) | 6.3 |  |
